# Calpain2 inh – calpain II (pig) inhibition; purified calpain II, fluorogenic peptide substrate, 30 min; inhibition, % at 16 µM; hit rate 0.37% among 220,000; AID 1236;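 active = inhibition above about 50%, limit read from the data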
# RanGTP-Impb inh – disruptors of Ran-importin-beta complex formation – biochemical, FRET, CFP-Ran, YFP-importin-beta, homogeneous, primary screen; cell-free CFP-Ran/YFP-importin-beta FRET ratio; inhibition, % (test concentration not listed); hit rate 1.1% among 300,000; AID 2216;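 active = more than half of the replicate wells show a fall in the fluorescence ratio signal beyond about 16%, limit read from the data, passing the limit was not always enough; inconclusive = exactly half of the replicate wells pass the set limit; inactive = fewer than half of replicates pass the limit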;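 also: 0% = DMSO wells and 100% = Ran loaded with GDP instead of GTP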
# Runt-CBFb FRET – blocks binding of human RUNX1 Runt domain to CBFb; Cerulean-Runt/Venus-CBFb FRET ratio 530/480, 1 h; inhibition, % at 20 µM; hit rate 0.46% among 220,000; AID 1496;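 active = inhibition over about 50% at 20 µM in the single-dose screen, limit read from the data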;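 also: 0% = DMSO wells and 100% = excess unlabeled CBFb competitor control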
# Target sequence (Q01196 whole entry, looked up, the tested form may be a part): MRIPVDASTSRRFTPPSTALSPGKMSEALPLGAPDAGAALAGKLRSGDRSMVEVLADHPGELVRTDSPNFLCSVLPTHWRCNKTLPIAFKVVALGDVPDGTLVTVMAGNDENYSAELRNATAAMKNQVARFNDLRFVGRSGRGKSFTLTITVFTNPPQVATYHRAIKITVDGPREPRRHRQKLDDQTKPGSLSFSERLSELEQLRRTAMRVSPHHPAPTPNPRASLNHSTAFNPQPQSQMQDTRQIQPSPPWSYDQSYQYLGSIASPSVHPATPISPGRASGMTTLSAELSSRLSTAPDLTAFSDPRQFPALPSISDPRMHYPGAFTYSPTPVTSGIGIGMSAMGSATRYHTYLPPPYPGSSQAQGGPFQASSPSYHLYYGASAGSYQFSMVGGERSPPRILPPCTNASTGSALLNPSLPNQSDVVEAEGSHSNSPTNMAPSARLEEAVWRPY
# Target sequence (Q13951 whole entry, looked up, the tested form may be a part): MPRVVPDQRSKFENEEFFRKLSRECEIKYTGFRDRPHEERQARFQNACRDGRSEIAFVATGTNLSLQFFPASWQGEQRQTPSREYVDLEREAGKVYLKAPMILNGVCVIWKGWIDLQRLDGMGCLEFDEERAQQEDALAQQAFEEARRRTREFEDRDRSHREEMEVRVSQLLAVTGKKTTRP
#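 Measured by: fluorescence energy transfer, 422 nm excitation, 530/480 nm emission; test system: Cerulean-tagged RUNX1 Runt domain (FRET donor) fusion protein; buffer or medium: Tris pH 7.5 buffer with BSA; compound: one dose, 20 µM compound, 1% DMSO; times: two 1 h room-temperature incubations shielded from light; benchmarks: unlabeled CBFb 5 µM, positive control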
# Runt-SMMHC FRET – blocks binding of human RUNX1 Runt domain to CBFb-SMMHC. AID 1434. Q01196+Q13951. Cerulean-Runt/Venus-CBFb-SMMHC FRET ratio 530/480, 1 h. hit rate 0.74% among 220,000. inhibition, % at 20 µM;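 active = mean inhibition across duplicate retests at 20 µM reaching about 50%, limit read from the data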;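 also: 0% = DMSO wells and 100% = wells with excess untagged CBFb-SMMHC; inhibitors lower the FRET ratio by blocking Runt binding to CBFb-SMMHC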
# FAS TE block – blocks the thioesterase domain of human fatty acid synthase; P49327; recombinant FAS-TE, OMFH fluorogenic substrate, fluorescence endpoint; hit rate 0.67% among 360,000; inhibition, % at 15 µM;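 active = compounds whose normalised, plate-corrected inhibition of enzyme fluorescence in the single-dose primary screen is 50% or more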;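 also: 0% = DMSO with enzyme and 100% = substrate without enzyme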
# * marks the source's active call; other numbers are inactive results; i = inactive; ? = inconclusive; . = no result shown. Shown are actives, neighbours in structure and some others; about 2.1% of the full set was active somewhere.
SMILES,Calpain2 inh,RanGTP-Impb inh,Runt-CBFb FRET,Runt-SMMHC FRET,FAS TE block
CN(CCc1ccccn1)C(=O)CC1C(=O)NCCN1Cc1cccc(F)c1 (centres undefined),.,0,.,.,-6
Cc1ccc2nc(NC(=O)C3CCCN(S(=O)(=O)c4cnc[nH]4)C3)sc2c1 (centres undefined),17,-3,-1,-5,-32
CCc1ccc2c(c1)C(=O)C(=O)N2CCS(=O)(=O)c1ccccc1,.,?,.,.,0
O=C(Nc1ccc(Cl)cc1Cl)c1cccc(N2C(=O)C=CC2=O)c1,.,-3,.,.,24
N#C/C(=C\c1ccccc1)C(=O)Nc1ccccn1,.,49*,.,.,-3
O=C(CCl)N(Cc1cc(=O)[nH]c2ccccc12)c1ccccc1,.,-2,.,.,7
Nc1nonc1-c1noc(CCCCCN2C(=O)c3ccccc3C2=O)n1,51*,.,0,-4,13
O=C(c1ccco1)[C@@H]1[C@@H]2C(=O)N(c3ccccc3)C(=O)[C@@H]2C2c3ccccc3C=CN21 (some centres undefined),.,28*,-23,-58,6
CN(C)C=NC(=O)c1[nH]c2ccc(Cl)cc2c1-c1ccccc1,.,5,.,.,9
Cc1ccc(S(=O)(=O)N2[C@@H](c3cccc(Cl)c3)C(C(=O)O)=CC[C@H]2c2ccc(C(C)C)cc2)cc1,.,.,.,.,24
COC(=O)c1ccc(OC)c(CSc2nnc(COc3ccc(Cl)cc3)o2)c1,51*,2,-3,-2,23
CCOC(=O)CSc1nc(N2CCOCC2)c2c(c1C#N)CC(C)(C)OC2,.,-3,.,.,-2
COc1ccc(NC2=C(C(C)=O)C(c3ccc(OC)c(OC)c3)C(C(C)=O)C(C)(O)C2)cc1 (centres undefined),-5,164*,-1,-3,-7
COCCCNC(=O)/C(C#N)=C/c1c(N2CCN(C)CC2)nc2ccccn2c1=O,.,87*,.,.,-4
CCOC(=O)c1cnn(-c2ccccc2)c1-c1ccncc1,.,?,.,.,-5
CCOC(=O)c1c(NC(=O)c2ccc(S(=O)(=O)N3CCOCC3)cc2)sc2c1CCN(C(C)C)C2,.,7,.,.,13
CCN(CC)c1ccc(/C=N/NC(=O)c2cccc(S(=O)(=O)N3CCOCC3)c2)cc1,-153,6,-20,-64,2
Cc1ccc2cc3c(NC(=O)c4ccco4)nn(CC(C)C)c3nc2c1,-127,39*,17,35,5
COC(=O)C1=C(C)OC(N)=C(C#N)C1c1ccccc1F (centres undefined),-30,-15,2,2,-7
CC(=O)Nc1ccc(C2=CC(=O)C[C@H](c3ccc(Cl)cc3)C2)cc1,.,.,.,.,6
COCCNC(=O)NC(=O)CN1CCCc2ccccc21,65*,.,-1,-3,-15
CC1CC(C)CN(S(=O)(=O)c2ccc3c(c2)CCN3C(=O)C2CC2)C1 (centres undefined),.,-4,.,.,18
CCOCCCNC(=O)C1CCC(CNS(=O)(=O)c2ccc(Cl)cc2)CC1 (centres undefined),54*,?,4,3,-8
Cc1oc(/N=C/c2ccc(O)cc2O)c(C#N)c1C,-30,82*,78*,90*,-6
Cc1cccc(NC(=O)CSc2cc(C)c(C#N)c3nc4ccccc4n23)c1,-107,0,30,80*,23
SMILES,Calpain2 inh,RanGTP-Impb inh,Runt-CBFb FRET,Runt-SMMHC FRET,FAS TE block
O=C(Oc1cccc(/C=N/Nc2nc(N3CCOCC3)nc(N3CCOCC3)n2)c1)c1ccco1,18,3,.,1,4
Cc1oc2cc(O)ccc2c(=O)c1-c1ccccc1,i,0,-1,4,-11
O=C(COc1ccc(Br)cc1)N(Cc1nnc(-c2ccccc2Cl)o1)C1CC1,.,.,.,.,16
N#CCC(=O)Nc1ccc(C(=O)OCC(=O)Nc2cccc(C(F)(F)F)c2)cc1,-67,1,-1,-1,6
Cc1cc(C(N)=O)c2cc(Br)ccc2n1,2,27*,0,2,-9
COCCNC(=O)/C(C#N)=C/c1ccc(-c2ccc(S(=O)(=O)N3CCOCC3)cc2)o1,-50,15*,9,24,12
CCN1CCN(C(=S)c2ccc(Br)cc2)CC1,-2,1,45,54,-4
CN(CC(=O)Nc1ccccc1Cl)C(=O)COC(=O)C1CC1,.,-6,.,.,0
COC(=O)c1ccc(S(=O)(=O)N2CCN(CCO)CC2)n1C,2,1,1,-5,-3
O=C(NCC(c1ccco1)N1CCN(c2ccccc2F)CC1)c1ccco1 (centres undefined),.,1,.,.,0
O=C(CCC(F)(F)F)N1CCCC(N2CCN(c3cccc(Cl)c3)CC2)C1 (centres undefined),.,2,.,.,1
CCOC(=O)N1CCN(c2nc(=S)n(-c3ccccc3)c(C)c2C(C)=O)CC1,-6,-2,0,-5,-11
CC[C@@]1(C(=O)OC)N[C@H](CN(C)C(=O)C2CCCCC2)[C@@H]2C(=O)N(Cc3ccccc3)C(=O)[C@@H]21,.,.,.,.,-2
Cc1ccc(S(=O)(=O)c2cc3c(=O)n4cccc(C)c4nc3n(CC3CCCO3)c2=N)cc1 (centres undefined),.,.,112*,38,.
CC(=O)c1c(C)[nH]c(C(=O)NCc2ccccc2)c1C,-12,-5,50*,3,-10
COc1ccccc1CNC(=O)CN1C(=O)NC2(CCOc3ccccc32)C1=O (centres undefined),.,.,.,.,-4
Nc1ccc(O)c(-c2nc3ccccc3s2)c1,-8,25*,8,28,-5
CN1CCN(C(=O)c2cc3c(=O)n4ccccc4nc3s2)CC1,.,20*,.,.,-5
CN(CC(=O)NNC(=O)Cc1ccccc1F)S(=O)(=O)c1ccc(Cl)cc1,.,-2,.,.,-4
COC(=O)Cc1c(C)c2ccc(O)c(CN3CCCC(C)C3)c2oc1=O (centres undefined),i,22*,98*,112*,-1
N=c1c(C(=O)NCCN2CCOCC2)cc2c(=O)n3ccccc3nc2n1CCCN1CCOCC1,.,145*,.,.,-3
Cc1ccc2[nH]c3c(c2c1)SC(C)(C)CC3=O,-154,21*,18,29,6
COCCNC(=O)c1c(N)n(CCC2=CCCCC2)c2nc3ccccc3nc12,i,68*,38,58*,-6
O=C(NCCc1ccc(Cl)cc1)c1ccc2ccccc2n1,.,-1,.,.,23
CCc1c(C)c2ccc(O)c(CN3CCCC3)c2oc1=O,.,11,.,.,-6
SMILES,Calpain2 inh,RanGTP-Impb inh,Runt-CBFb FRET,Runt-SMMHC FRET,FAS TE block
Cc1c(Nc2scc(-c3ccccc3)[n+]2-c2ccccc2)c(=O)n(-c2ccccc2)n1C,2,-2,2,2,7
CCCCn1c(=NC(=O)c2cccnc2)c(C(=O)OCC)cc2c(=O)n3ccccc3nc21,-394,82*,93*,62*,31
CCCn1c(-c2cccs2)nc2nc3ccccc3nc21,i,5,40,131*,-1
N#Cc1c(NCCCO)nc(NCc2ccccc2)c2c1CCN(Cc1ccccc1)C2,-470,89*,18,46,-7
N#CC1=C(N)Oc2cc(O)ccc2C1c1cccnc1 (centres undefined),-9,38*,-8,-18,-13
O=C(CCCCCCCC(=O)N1CCCCCC1)N1CCCCCC1,.,.,.,.,-3

# Screening data deposited in PubChem BioAssay by several laboratories.
